Assay results as given in PubChem BioAssay.
Calls of active or inactive are those of the source.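 The calls were made as follows, unless noted: active = compounds giving at least 50% inhibition in the cell-based MKP-3 phosphatase rescue imaging test; inactive = the rest.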

Columns and labels:
[1] = inhibitors of TNFa-induced NFkB p65 translocation, primary screen, imaging, HUVEC, MLSMR starter and 10KST1 sets (AID 438;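 active = inhibition above 20% together with a positive visual image hit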;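 also: compound added about 3h40 before a 20 min TNFalpha stimulation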;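 as to inhibition: signal is the nuclear over cytoplasmic p65 intensity ratio per well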); conditions: HUVEC TNFa-induced p65 nuclear translocation; cell count: measured here: nuclei count (cytotoxicity indicator), at 2.08 µM; inhibition: at 2 µM, stronger effect = higher value, 0% TNFa-plus-vehicle, 100% no-TNFa wells
[2] = endothelial E-selectin expression blockers – imaging, HUVEC, immunofluorescence, MLSMR starter and 10KST1 sets, primary screen (AID 487;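 active = visually confirmed hit in the image check and inhibition above 20%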;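 as to inhibition: signal is fraction of cell area covered by stained E-selectin grains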;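 as to nuclei count: 100% = median nuclei count of all wells on the same plate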); conditions: HUVEC TNFalpha-induced E-selectin immunofluorescence imaging, at 2 µM; inhibition: stronger effect = higher value; nuclei count: measured here: cell number, toxicity
[3] = Primary imaging screen for DUSP6 inhibitors that restore phospho-Erk in transfected HeLa cells, chemical complementation (AID 609); conditions: HeLa MKP-3 transfected, phospho-Erk imaging KS statistic, at 10 µM, cells stimulated with TPA for 15 min;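 as to inhibition: phospho-Erk level distribution per well compared with pooled transfected vehicle control wells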
[4] = biological target: Dual specificity protein phosphatase 6 (Homo sapiens) (UniProt Q16828); experiment: as above; conditions: HeLa MKP-3 transfected, phospho-Erk imaging KS statistic; at 10 µM; stronger effect = higher value; cells stimulated with TPA for 15 min
[5] = biological target: Voltage-gated potassium channel subunit beta-2 (Rattus norvegicus) (UniProt P62483); experiment: inhibitors of rat Kvbeta2 reductase activity – biochemical, NADPH fluorescence, primary screen (AID 622;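 active = fluorescence slope higher than the sample average by over 3 SD, cut at about -0.22 in these data, passing the limit was not always enough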;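 also: slope of raw intensity against log time taken from 70 to 1610 s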); conditions: recombinant KvBeta, 4-cyanobenzaldehyde reduction, at 10 µM, stronger effect = higher value
[6] = biological target: Voltage-gated potassium channel subunit beta-2 (Rattus norvegicus) (UniProt P62483); experiment: enhancers of rat Kvbeta2 NADPH turnover – biochemical, NADPH fluorescence, primary screen (AID 623;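 active = NADPH fluorescence slope more negative than the mean of all samples by about 3 SD, 99.7% confidence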;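 also: fluorescence intensity change per second fitted from 20 to 320 s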); conditions: Recombinant KvBeta, NADPH fluorescence decrease slope, 10 min; at 10 µM; stronger effect = lower value
[7] = biological target: Alpha-2C adrenergic receptor (Homo sapiens) (UniProt P18825); experiment: compounds altering alpha2C-coupled GIRK flux – cell-based, HEK293 alpha2C/GIRK1/2, thallium flux, primary screen (AID 624;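 active = fluorescence slope after compound addition differing from the mean of all screened samples at 99.7% confidence, in either direction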;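 also: slope of fluorescence ratio to pre-addition baseline per second over 15 to 24 s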); conditions: thallium flux BTC fluorescence, at 10 µM, actives lie on both sides
[8] = inhibitors of larval lipid processing in zebrafish, primary screen, whole organism, PED6 fluorescence, gall bladder and intestine (AID 686;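 active = a full or partial loss of lipid-probe fluorescence in the fish gall bladder, intestine or both, judged by eye; inactive = no fluorescence loss, or compound toxic to the fish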;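 also: larvae 5 to 7 days old with five fish per well; signal comes from phospholipase A2 cleavage of quenched PED6 carried via bile; overnight exposure to compound and PED6 before scoring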); conditions: Zebrafish larvae PED6 lipid processing, fluorescence scoring; screened at 20 µM (by protocol)
In short: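 Doses: 20 µM single dose. Test system: live zebrafish larvae aged 5-7 days, whole organism. Quantity: five larvae per well. Measured by: By-eye fluorescence microscopy. Reagent: ingested quenched lipid PED6 at 100 nM. Read-out: visual per-well fluorescence inhibition score. Times: overnight exposure of larvae to compound plus PED6.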

[9] = loss of swimming-algae plug formation – whole organism, Chlamydomonas reinhardtii, WT vs cilia-less mutant, absorbance, 96-well, primary screen (AID 463189;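 active = inhibition at or above 50% relative to wild type and mutant plate controls; inactive = inhibition below 50%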;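 also: 0% = wild type cc124 cells in DMSO and 100% = ciliumless bld1 mutant cells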); conditions: Chlamydomonas reinhardtii gravitaxis, OD600 absorbance, 2 days; at 10 µM; stronger effect = higher value
[10] = measured here: cell density z-score
[11] = measured here: nuclear c-Myc green intensity z-score
[12] = measured here: nuclear pErk red intensity z-score, stronger effect = higher value

Sequence of Dual specificity protein phosphatase 6 (Homo sapiens) (Q16828 whole entry, looked up): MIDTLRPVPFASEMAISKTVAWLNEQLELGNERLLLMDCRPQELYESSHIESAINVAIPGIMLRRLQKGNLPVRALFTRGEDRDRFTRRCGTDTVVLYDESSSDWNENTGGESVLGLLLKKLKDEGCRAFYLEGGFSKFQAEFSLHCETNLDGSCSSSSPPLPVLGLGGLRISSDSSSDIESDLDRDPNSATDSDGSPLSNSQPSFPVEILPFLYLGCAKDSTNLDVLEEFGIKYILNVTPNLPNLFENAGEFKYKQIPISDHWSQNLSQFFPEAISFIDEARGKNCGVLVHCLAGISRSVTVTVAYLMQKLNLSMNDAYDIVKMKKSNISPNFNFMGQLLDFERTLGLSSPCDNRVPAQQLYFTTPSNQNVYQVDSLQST
Sequence of Voltage-gated potassium channel subunit beta-2 (Rattus norvegicus) (P62483 whole entry, looked up): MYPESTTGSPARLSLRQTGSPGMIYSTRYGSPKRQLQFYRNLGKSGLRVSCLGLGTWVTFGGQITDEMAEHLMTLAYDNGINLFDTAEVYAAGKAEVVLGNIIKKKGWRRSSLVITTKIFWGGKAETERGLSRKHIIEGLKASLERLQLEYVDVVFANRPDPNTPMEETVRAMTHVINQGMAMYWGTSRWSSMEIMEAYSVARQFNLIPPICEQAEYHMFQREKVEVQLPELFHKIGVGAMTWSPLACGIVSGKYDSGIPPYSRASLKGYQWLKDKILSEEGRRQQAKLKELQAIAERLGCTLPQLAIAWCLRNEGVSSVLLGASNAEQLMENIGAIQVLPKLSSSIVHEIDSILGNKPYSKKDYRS
Sequence of Alpha-2C adrenergic receptor (Homo sapiens) (P18825 whole entry, looked up): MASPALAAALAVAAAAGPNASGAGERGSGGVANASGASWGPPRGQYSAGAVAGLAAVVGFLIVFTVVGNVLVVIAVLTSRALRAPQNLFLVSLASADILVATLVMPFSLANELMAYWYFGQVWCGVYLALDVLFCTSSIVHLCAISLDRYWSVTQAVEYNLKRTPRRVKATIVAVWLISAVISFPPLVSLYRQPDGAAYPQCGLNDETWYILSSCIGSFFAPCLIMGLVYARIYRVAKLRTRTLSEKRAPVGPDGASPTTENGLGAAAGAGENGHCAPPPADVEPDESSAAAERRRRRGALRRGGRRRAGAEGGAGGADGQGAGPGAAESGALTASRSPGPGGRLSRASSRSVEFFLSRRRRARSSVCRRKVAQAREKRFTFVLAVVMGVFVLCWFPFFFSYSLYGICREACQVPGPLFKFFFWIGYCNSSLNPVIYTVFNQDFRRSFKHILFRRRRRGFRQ

Structure (SMILES)	cell count [1]	inhibition [1]	inhibition [2]	nuclei count [2] [%]	z-score [3, 10]	z-score [3, 11]	z-score [3, 12]	inhibition [4]	fluorescence slope [5]	NADPH fluorescence slope [6]	slope [7]	outcome [8]	inhibition [9]
COc1ccc(OC)c(C2/C(=C(/O)c3ccc(C)cc3)C(=O)C(=O)N2Cc2ccco2)c1 (centres undefined)	561	-1.8% (inactive)	-18.5% (inactive)	143	1.28	0.438	0.373	-7.86% (inactive)	-0.568 (inactive)	-1.3e-05 (inactive)	0.00557 (inactive)	inactive	-7.49% (inactive)
CCc1cccc(CC)c1N(COC)C(=O)Cn1nnc2ccccc21	369	-11% (inactive)	-230% (inactive)	180	0.728	0.454	-0.0174	20.8% (inactive)	-0.394 (inactive)	-2.8e-05 (inactive)	0.00431 (inactive)	inactive	23.5% (inactive)
COc1ccccc1C1/C(=C(/O)c2cnn(-c3ccccc3)c2C)C(=O)C(=O)N1CCN(C)C (centres undefined)	498	-0.5% (inactive)	-189% (inactive)	132	0.414	-0.415	-0.719	10.5% (inactive)	-0.558 (inactive)	-7e-05 (inactive)	0.00448 (inactive)	inactive; toxic	-1.15% (inactive)
CC(C)CN1C(=O)NC(NC(=O)c2cccnc2)(C(F)(F)F)C1=O (centres undefined)	488	-2.8% (inactive)	-106% (inactive)	130	0.462	-0.157	-1.2	1.75% (inactive)	-0.505 (inactive)	-7.1e-06 (inactive)	0.00612 (inactive)	inactive	-0.985% (inactive)
COCCCNC(=O)c1c(N)n(/N=C/c2cccs2)c2nc3ccccc3nc12	342	-11.1% (inactive)	4.6% (inactive)	125	0.439	-0.623	-0.0865	17.4% (inactive)	-0.266 (inactive)	-5.1e-05 (inactive)	0.00731 (inactive)	inactive	24.1% (inactive)
O=c1c(-c2ccc3c(c2)OCCO3)c(C(F)(F)F)oc2cc(O)cc(O)c12	534	-10.2% (inactive)	-138% (inactive)	131	1.65	-1.41	-0.0254	1.9e-07% (inactive)	-0.533 (inactive)	-4e-05 (inactive)	0.00864 (inactive)	inactive	29.9% (inactive)
C/C(CC1(O)C(=O)N(Cc2ccccc2)c2ccccc21)=N\O (centres undefined)	645	-11.4% (inactive)	-28.2% (inactive)	182	-1.05	-1.05	1.51	-7.79% (inactive)	-0.464 (inactive)	-0.000206 (inactive)	0.0275 (active)	inactive	-6.97% (inactive)
CCN(CC)CCCN1C(=O)C(O)=C(C(=O)c2ccc(C)o2)C1c1ccc(C)o1 (centres undefined)	581	-17.5% (inactive)	-104% (inactive)	153	0.106	0.341	0.337	-2.47% (inactive)	-0.485 (inactive)	-5.2e-05 (inactive)	0.00555 (inactive)	inactive	4.2% (inactive)
COc1cc(C)nc(N(C)S(=O)(=O)c2ccccc2Cl)n1	587	-9% (inactive)	26.6% (inactive)	175	1.16	0.469	-0.133	9.82% (inactive)	-0.36 (inactive)	3.2e-06 (inactive)	0.00436 (inactive)	inactive	-1.55% (inactive)
CCCCOC(=O)Nc1ccc(S(=O)(=O)Nc2nc(C)cc(C)n2)cc1	515	-10.1% (inactive)	-17.4% (inactive)	128	0.944	1.82	-0.786	2.92% (inactive)	-0.439 (inactive)	-1.7e-05 (inactive)	0.00517 (inactive)	inactive	-15.6% (inactive)
CN(C)c1nc2n(c(=O)n1)C(C#N)CS2 (centres undefined)	364	-3.1% (inactive)	-192% (inactive)	105	0.947	-1.21	-1.65	13.2% (inactive)	-0.438 (inactive)	-5.8e-06 (inactive)	0.00693 (inactive)	inactive	-3.08% (inactive)
OCCCc1nc2ccccc2n1CCc1ccccc1	390	-15.7% (inactive)	-395% (inactive)	203	1.19	-1.69	-0.407	20.8% (inactive)	-0.421 (inactive)	-4.3e-05 (inactive)	0.00481 (inactive)	inactive	15.3% (inactive)
CCCOc1ccc(/C(O)=C2/C(=O)C(=O)N(CCN(C)C)C2c2ccncc2)cc1 (centres undefined)	434	-4.1% (inactive)	-139% (inactive)	154	1.88	0.199	-1.31	-4.7% (inactive)	-0.418 (inactive)	-6.3e-05 (inactive)	0.00564 (inactive)	inactive	8.14% (inactive)
